Measurements from ChEMBL document CHEMBL2074208, “P-glycoprotein inhibition by glibenclamide and related compounds” (Pflugers Arch, 1999).
Values belong to the compound of their own block, whether it stands above or below them.

What was measured:
[1] = target: T1, ATP-dependent translocase ABCB1 (Homo sapiens, UniProt P08183); assay: TP_TRANSPORTER: inhibition of Azidopine photoaffinity labelling (Azidopine: 0.16 uM, BM-223: 100 uM) in membranes from CEM/VBL600 cells; conditions: cem/vbl600, 100 µM
[2] = target: T1, ATP-dependent translocase ABCB1; assay: TP_TRANSPORTER: increase in Colchicine intracellular accumulation (Colchicine: 0.0175 uM, BM-223: 100 uM) in CEM/VBL600 cells; assay type: functional, cell-based; conditions: cem/vbl600, 100 µM
Procedure, shortened: (§1)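 1.5×10⁶ viable cells were preincubated 10 min at 37 °C with inhibitor or 0.1% DMSO. [³H]colchicine (final 1.25 µCi/ml; 17.5 nM) was added for 60 min at 37 °C. Cells were pelleted at 4 °C, washed ice-cold and counted by scintillation. Uptake is given as % of the no-inhibitor control; n≥3.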

[3] = target: Multidrug resistance protein 1a (Rattus norvegicus) (UniProt Q6PSM0); assay: TP_TRANSPORTER: increase in Glibenclamide intracellular accumulation (Glibenclamide: 0.0525 uM, BM-223: 100 uM) in CC531mdr+ cells; assay type: functional, cell-based
Procedure, shortened: (§2)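 Confluent CC531mdr+ monolayers, held colchicine-free ≥12 h, were preincubated 10 min at 37 °C in buffer A with inhibitor or 0.1% DMSO. They were then exposed 60 min to [³H]glibenclamide (2.5 µCi/ml; 52.5 nM glibenclamide) with inhibitor. After an ice-cold buffer wash, acid extraction (0.1 N HNO₃) and scintillation counting, uptake was expressed as % of the inhibitor-free control; n≥3.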

[4] = target: Multidrug resistance protein 1a (Rattus norvegicus) (UniProt Q6PSM0); assay: TP_TRANSPORTER: increase in Colchicine intracellular accumulation (Colchicine: 0.035 uM, BM-223: 100 uM) in CC531mdr+ cells; assay type: functional, cell-based
Procedure, shortened: (§3)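 CC531mdr+ monolayers were grown to confluence and kept colchicine-free for ≥12 h. They were preincubated 10 min at 37 °C in buffer A (pH 7.4) with inhibitor or 0.1% DMSO, then incubated 60 min in buffer A with [³H]colchicine (2.5 µCi/ml; 35 nM colchicine) plus the same additions. After an ice-cold wash, radioactivity was extracted with 0.1 N HNO₃ and counted. Accumulation is given as % of the no-inhibitor control; n≥3.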

[5] = target: Multidrug resistance protein 1a (Rattus norvegicus) (UniProt Q6PSM0); assay: TP_TRANSPORTER: increase in Glibenclamide intracellular accumulation (Glibenclamide: 0.0525 uM, BM-208: 100 uM) in CC531mdr+ cells; assay type: functional, cell-based
Procedure, shortened: as §2

[6] = target: T1, ATP-dependent translocase ABCB1; assay: TP_TRANSPORTER: inhibition of Azidopine photoaffinity labelling (Azidopine: 0.16 uM, BM-208: 100 uM) in membranes from CEM/VBL600 cells; conditions: cem/vbl600, 100 µM
[7] = target: T1, ATP-dependent translocase ABCB1; assay: TP_TRANSPORTER: increase in Colchicine intracellular accumulation (Colchicine: 0.0175 uM, BM-208: 100 uM) in CEM/VBL600 cells; assay type: functional, cell-based; conditions: cem/vbl600, 100 µM
Procedure, shortened: as §1

[8] = target: Multidrug resistance protein 1a (Rattus norvegicus) (UniProt Q6PSM0); assay: TP_TRANSPORTER: increase in Colchicine intracellular accumulation (Colchicine: 0.035 uM, BM-208: 100 uM) in CC531mdr+ cells; assay type: functional, cell-based
Procedure, shortened: as §3

[9] = target: Multidrug resistance protein 1a (Rattus norvegicus) (UniProt Q6PSM0); assay: TP_TRANSPORTER: increase in Colchicine intracellular accumulation (Colchicine: 0.035 uM, Glibenclamide: 100 uM) in CC531mdr+ cells; assay type: functional, cell-based
Procedure, shortened: as §3

[10] = target: T1, ATP-dependent translocase ABCB1; assay: TP_TRANSPORTER: increase in Colchicine intracellular accumulation (Colchicine: 0.0175 uM, Glibenclamide: 100 uM) in CEM/VBL600 cells; assay type: functional, cell-based; conditions: cem/vbl600, 100 µM
Procedure, shortened: as §1

[11] = target: Multidrug resistance protein 1a (Rattus norvegicus) (UniProt Q6PSM0); assay: TP_TRANSPORTER: increase in Glibenclamide intracellular accumulation (Glibenclamide: 0.0525 uM, Vinblastine: 100 uM) in CC531mdr+ cells; assay type: functional, cell-based
Procedure, shortened: as §2

[12] = target: Multidrug resistance protein 1a (Rattus norvegicus) (UniProt Q6PSM0); assay: TP_TRANSPORTER: increase in Colchicine intracellular accumulation (Colchicine: 0.035 uM, Vinblastine: 100 uM) in CC531mdr+ cells; assay type: functional, cell-based
Procedure, shortened: as §3

[13] = target: T1, ATP-dependent translocase ABCB1; assay: TP_TRANSPORTER: increase in Colchicine intracellular accumulation (Colchicine: 0.0175 uM, Vinblastine: 100 uM) in CEM/VBL600 cells; assay type: functional, cell-based; conditions: cem/vbl600, 100 µM
Procedure, shortened: as §1

T1 sequence (P08183 whole entry): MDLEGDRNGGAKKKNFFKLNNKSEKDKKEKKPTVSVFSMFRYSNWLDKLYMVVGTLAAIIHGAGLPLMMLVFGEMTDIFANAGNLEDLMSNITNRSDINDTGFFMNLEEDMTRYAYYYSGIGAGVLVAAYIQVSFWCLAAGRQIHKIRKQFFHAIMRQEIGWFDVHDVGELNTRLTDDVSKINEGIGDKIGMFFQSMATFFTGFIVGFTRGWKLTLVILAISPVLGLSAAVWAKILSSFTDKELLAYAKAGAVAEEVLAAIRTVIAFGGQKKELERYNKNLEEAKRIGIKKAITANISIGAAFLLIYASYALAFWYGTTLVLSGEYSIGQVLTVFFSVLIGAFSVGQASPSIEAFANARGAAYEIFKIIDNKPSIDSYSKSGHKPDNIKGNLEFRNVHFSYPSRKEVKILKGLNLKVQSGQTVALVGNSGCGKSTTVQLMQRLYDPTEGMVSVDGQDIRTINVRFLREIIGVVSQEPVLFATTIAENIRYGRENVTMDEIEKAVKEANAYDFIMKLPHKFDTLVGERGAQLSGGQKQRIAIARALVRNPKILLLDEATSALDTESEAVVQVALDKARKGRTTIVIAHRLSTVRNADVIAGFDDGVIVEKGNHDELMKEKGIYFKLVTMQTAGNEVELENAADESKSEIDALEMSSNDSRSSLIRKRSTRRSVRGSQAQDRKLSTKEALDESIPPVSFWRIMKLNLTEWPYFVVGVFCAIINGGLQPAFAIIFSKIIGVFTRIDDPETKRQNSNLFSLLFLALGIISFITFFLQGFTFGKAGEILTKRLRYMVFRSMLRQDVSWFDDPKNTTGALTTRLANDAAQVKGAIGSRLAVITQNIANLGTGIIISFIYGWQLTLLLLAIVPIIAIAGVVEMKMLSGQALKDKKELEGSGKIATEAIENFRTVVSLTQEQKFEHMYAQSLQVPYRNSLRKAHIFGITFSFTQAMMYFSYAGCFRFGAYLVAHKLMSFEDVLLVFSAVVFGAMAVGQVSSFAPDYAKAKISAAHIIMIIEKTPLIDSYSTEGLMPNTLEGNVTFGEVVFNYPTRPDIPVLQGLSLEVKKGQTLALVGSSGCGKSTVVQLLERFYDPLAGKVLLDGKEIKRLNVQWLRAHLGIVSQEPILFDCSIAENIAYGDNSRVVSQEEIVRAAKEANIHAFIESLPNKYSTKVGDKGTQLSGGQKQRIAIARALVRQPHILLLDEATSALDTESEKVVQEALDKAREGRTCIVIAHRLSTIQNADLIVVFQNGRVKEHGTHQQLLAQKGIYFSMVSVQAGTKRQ
Sequence of Multidrug resistance protein 1a (Rattus norvegicus) (Q6PSM0 as listed by the source): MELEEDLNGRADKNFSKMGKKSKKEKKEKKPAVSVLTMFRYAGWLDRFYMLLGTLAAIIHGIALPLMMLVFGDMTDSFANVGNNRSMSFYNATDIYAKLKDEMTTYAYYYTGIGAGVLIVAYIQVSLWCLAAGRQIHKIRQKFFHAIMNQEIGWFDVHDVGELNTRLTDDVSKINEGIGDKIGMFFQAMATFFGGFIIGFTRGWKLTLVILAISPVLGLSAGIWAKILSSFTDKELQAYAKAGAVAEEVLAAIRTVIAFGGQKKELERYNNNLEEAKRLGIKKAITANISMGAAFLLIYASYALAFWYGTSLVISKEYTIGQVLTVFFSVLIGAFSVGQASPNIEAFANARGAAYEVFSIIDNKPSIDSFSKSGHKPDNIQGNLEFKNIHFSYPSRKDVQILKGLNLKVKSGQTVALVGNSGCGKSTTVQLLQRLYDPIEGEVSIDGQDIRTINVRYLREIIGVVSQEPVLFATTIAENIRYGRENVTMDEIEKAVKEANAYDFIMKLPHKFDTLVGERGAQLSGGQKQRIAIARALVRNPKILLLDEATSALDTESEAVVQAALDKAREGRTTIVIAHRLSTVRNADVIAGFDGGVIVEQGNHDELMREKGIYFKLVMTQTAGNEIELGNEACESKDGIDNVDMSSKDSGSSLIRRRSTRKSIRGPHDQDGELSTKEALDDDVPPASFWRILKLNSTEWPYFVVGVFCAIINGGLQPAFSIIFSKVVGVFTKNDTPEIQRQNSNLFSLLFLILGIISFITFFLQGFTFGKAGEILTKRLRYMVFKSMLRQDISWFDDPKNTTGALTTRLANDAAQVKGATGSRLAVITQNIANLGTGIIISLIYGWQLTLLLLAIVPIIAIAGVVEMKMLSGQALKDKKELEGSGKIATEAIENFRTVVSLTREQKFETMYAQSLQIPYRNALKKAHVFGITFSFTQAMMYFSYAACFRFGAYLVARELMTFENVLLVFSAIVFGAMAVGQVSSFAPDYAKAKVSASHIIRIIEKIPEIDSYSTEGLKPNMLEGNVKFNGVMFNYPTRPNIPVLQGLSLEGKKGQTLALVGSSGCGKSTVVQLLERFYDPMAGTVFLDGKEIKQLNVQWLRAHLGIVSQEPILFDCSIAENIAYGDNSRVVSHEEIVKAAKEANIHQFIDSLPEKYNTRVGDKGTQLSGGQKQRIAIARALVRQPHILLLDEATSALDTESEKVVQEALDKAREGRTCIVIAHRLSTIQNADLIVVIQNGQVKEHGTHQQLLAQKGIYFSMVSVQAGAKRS

Compound: COc1ccc(Cl)cc1C(=O)NCCc1ccc(S(=O)(=O)N/C(=N/C#N)NC2CCCCC2)cc1
Activity [5]: inhibitor [+]
Activity [6]: inhibitor [+]
Activity [7]: inhibitor [+]
Activity [8]: inhibitor [+]

Compound: COc1ccc(CCN(C)CCCC(C#N)(c2ccc(OC)c(OC)c2)C(C)C)cc1OC (centres undefined)
Activity [11]: inhibitor [+]

Compound: CC[C@]1(O)C[C@@H]2CN(CCc3c([nH]c4ccccc34)[C@@](C(=O)OC)(c3cc4c(cc3OC)N(C)[C@H]3[C@@](O)(C(=O)OC)[C@H](OC(C)=O)[C@]5(CC)C=CCN6CC[C@]43[C@@H]65)C2)C1 [VINBLASTINE]
Activity [12]: inhibitor [+]
Activity [13]: inhibitor [+]
Activity [11]: inhibitor [+]

Next, values leading:

Activity [1]: inhibitor [+]
Activity [2]: inhibitor [+]
Activity [3]: inhibitor [+]
Activity [4]: inhibitor [+]
Compound: COc1ccc(Cl)cc1C(=O)NCCc1ccc(S(=O)(=O)N/C(=N/C#N)NC2CCC(C)CC2)cc1 (centres undefined)

Activity [9]: inhibitor [+]
Activity [10]: inhibitor [+]
Compound: COc1ccc(Cl)cc1C(=O)NCCc1ccc(S(=O)(=O)NC(=O)NC2CCCCC2)cc1 [GLYBURIDE]
